OX1R antag-1: OX1R (HCRTR1) antagonists, primary screen, fluorescence, CHO/OX1R cells, Fluo-8 calcium, orexin A; 330,000 compounds, 0.43% hits; AID 434989, 2010; Fluo-8 calcium fluorescence; inhibition, % at 5 µM;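 active means inhibition above its plate's threshold, mean inhibition of all tested compounds on the plate plus 3 SD, cut at about 37% in these data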
Target sequence (O43613 whole entry, looked up): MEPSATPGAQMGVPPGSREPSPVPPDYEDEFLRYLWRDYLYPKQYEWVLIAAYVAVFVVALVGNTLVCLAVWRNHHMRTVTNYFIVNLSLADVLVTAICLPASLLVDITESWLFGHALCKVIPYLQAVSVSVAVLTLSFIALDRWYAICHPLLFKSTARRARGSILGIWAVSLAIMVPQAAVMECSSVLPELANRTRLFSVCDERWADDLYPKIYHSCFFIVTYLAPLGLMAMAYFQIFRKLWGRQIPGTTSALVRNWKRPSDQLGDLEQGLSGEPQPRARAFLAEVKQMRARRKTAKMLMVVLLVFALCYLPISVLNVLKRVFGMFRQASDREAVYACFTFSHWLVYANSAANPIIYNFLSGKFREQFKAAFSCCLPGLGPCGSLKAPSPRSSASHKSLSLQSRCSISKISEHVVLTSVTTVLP
TAAR1 antag: human TAAR1 antagonists, primary screen, Fluo-8 calcium fluorescence, CHO RD-HGA16 cells; Trace amine-associated receptor 1 (Homo sapiens), Q96RJ0; antagonist; inhibition, % at 3 µM; 360,000 compounds, 1.5% hits; AID 624466, 2012;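 active means inhibition above a per-plate cutoff, the mean inhibition of test compounds on that plate plus 3 SD, cut at about 49% in these data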
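System: RD-HGA16 CHO cells with stable hTAAR1 and Gα16 | Probe or stimulus: EC80 β-phenethylamine stimulus | Dosing: 3 µM, single point | Times: Dye loading 75 min at 37 °C, then 30 min room temperature | Measured by: Fluo-8 calcium-sensitive fluorescence | Read-out basis: % inhibition of agonist calcium response | Replicates: n of 1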
GalR3 antag: GalR3 antagonists in HEK293 cells, primary screen, cell-based, fluorescence readout; inhibition, % at 3 µM; Galanin receptor type 3 (Homo sapiens), O60755; 360,000 compounds, 0.44% hits; HEK293 GalR3-CNG cAMP membrane potential fluorescence; galR3 body fused to GalR1 C-terminus; AID 651719, 2012;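 active means inhibition above the screen-wide average plus 3 SD, cut at about 13% in these data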;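 further: forskolin and galanin both at EC90 stimulate the cells; cAMP rise reported by CNG channel membrane potential dye signal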
Target sequence (O60755 1-299 limits assumed): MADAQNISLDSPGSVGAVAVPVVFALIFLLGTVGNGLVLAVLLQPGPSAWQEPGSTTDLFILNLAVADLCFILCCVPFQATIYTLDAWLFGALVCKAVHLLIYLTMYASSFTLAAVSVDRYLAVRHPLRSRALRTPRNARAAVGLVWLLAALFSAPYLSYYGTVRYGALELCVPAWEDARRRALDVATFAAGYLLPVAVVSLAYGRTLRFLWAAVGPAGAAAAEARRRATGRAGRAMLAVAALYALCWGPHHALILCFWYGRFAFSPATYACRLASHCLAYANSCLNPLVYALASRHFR
OX1R antag-2: antagonists of human orexin 1 receptor (OX1R); Orexin/Hypocretin receptor type 1 (Homo sapiens), O43613; OX1R-expressing cells, FRET antagonist read-out; inhibition, % at 6.6 µM; 330,000 compounds, 1.8% hits; in the data active means inhibition mostly above about 38%, no sharp cut-off; inactive means mostly below about 40%
TAAR1 agonist: human TAAR1 agonists, primary screen, Fluo-8 calcium fluorescence, CHO RD-HGA16 cells. vehicle wells 0%, saturating PEA agonist 100%. activation, % at 3 µM. 360,000 compounds, 0.99% hits;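 active means activation above the mean activation of all test compounds in the run plus 3 SD, cut at about 38% in these data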
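System: CHO-derived RD-HGA16 cells with stable Gα16 and human TAAR1. Times: 17-24 h plating, Fluo-8 75 min 37 °C, 30 min RT. Measured by: calcium-sensitive Fluo-8 signal, excitation 470-495, emission 515-575 nm. Read-out basis: % activation relative to PEA EC100 response. Control set: DMSO and PEA EC100. Repeats: no replicates (n 1).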
CHO parental Ca: ATP-evoked calcium signal inhibitors, parental CHO, primary screen, counter-screen for OX1R antagonist project, cell-based, fluorescence, Fluo-8 calcium dye. parental CHO-K1, ATP-induced calcium, Fluo-8 fluorescence. inhibition, % at 5.6 µM. 330,000 compounds, 0.63% hits;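 active means inhibition above that plate's mean sample inhibition plus 3 SD, cut at about 26% in these data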
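test system = CHO parental line | reagent = ATP stimulus | measured by = intracellular calcium via Fluo-8 no-wash fluorescent dye | control set = ATP and no-ATP DMSO wells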
TAAR1 nonsel count: nonselective antagonists in TAAR1 counter-screen cells, counter-screen for hTAAR1 antagonist project, cell-based, fluorescence, calcium. shares compounds with TAAR1 antag. counterscreen cell line, antagonist mode. inhibition, % at 3 µM. 2,400 compounds, 77% hits. AID 651780, 2012; in the data active means inhibition above about 22%;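 further: CHO-Ga16 host cells stimulated with ATP at an EC80 level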
TAAR1 antag conf: human TAAR1 antagonists, retest of hits, confirmation, cell-based, fluorescence | shares compounds with TAAR1 antag | TAAR1-expressing cells, fluorescence antagonist read-out | inhibition, % at 3 µM | 2,400 compounds, 40% hits; in the data active means inhibition above about 49%;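 further: CHO-Ga16 host cells challenged with agonist PEA near its EC80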
Ga16 ag counter: calcium activation in Ga16-expressing cells, counter-screen for TAAR1 antagonist project, cell-based, fluorescence; activation, % at 3 µM; shares compounds with TAAR1 antag; 2,400 compounds, 18% hits; agonist counterscreen; in the data active means activation above about 12%
TAAR1 ag count: TAAR1 activation by candidate antagonists – cell-based, fluorescence, counter-screen for TAAR1 antagonist project | activation, % at 3 µM | hTAAR1 cell line, agonist mode | shares compounds with TAAR1 antag | AID 651955, 2012 | 2,400 compounds, 2% hits; in the data active means activation above about 37%;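 further: CHO cells stably expressing TAAR1 with calcium dye readout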
Numbers stand for hits; 0 = inactive; - = no result shown. This is a sample that favours compounds with a hit; in the whole collection about 4.3% have one here.

SMILES | OX1R antag-1 | TAAR1 antag | GalR3 antag | OX1R antag-2 | TAAR1 agonist | CHO parental Ca | TAAR1 nonsel count | TAAR1 antag conf | Ga16 ag counter | TAAR1 ag count
Cc1cc(C(=O)OCC(=O)NCc2cccs2)c2ccccc2n1 | 0 | 0 | 0 | 0 | 0 | 0 | - | - | - | -
Cc1ccc(C(=O)Nc2cccc(C(=O)N/N=C/c3ccccc3F)c2)cc1 | 0 | 65.5 | 0 | 0 | 0 | 0 | 29.6 | 0 | 0 | 0
COc1ccc(NC(=O)CCc2nnc3ccc(N4CCN(c5cccc(OC)c5)CC4)nn23)cc1 | 0 | 63 | 0 | 0 | 0 | 0 | 23 | 0 | 0 | 0
O=C(NCc1ccco1)c1cccc(-c2cncc3nccn23)c1 | - | 0 | 0 | - | 0 | - | - | - | - | -
CC(C)(C)c1cc(NC(=O)c2ccc(OC3CCCC3)cc2)no1 | 0 | 50.7 | 0 | 0 | 0 | 0 | 25.3 | 0 | 0 | 0
Cc1cc(C(=O)COc2ccc(Br)cc2F)c(C)n1CC1CCCO1 (stereo not drawn) | - | 0 | 0 | - | 0 | - | - | - | - | -
Cc1cccc2sc(N3CCN(C(=O)c4cccs4)CC3)nc12 | 0 | 0 | 0 | 0 | 0 | 0 | - | - | - | -
CC(C)(C)n1nnnc1C(c1ccccc1OC(F)(F)F)N1CCN(C/C=C/c2ccccc2)CC1 (stereo not drawn) | - | 0 | 0 | - | 0 | - | - | - | - | -
Cc1cnc(NC(=O)CCNC(=O)c2ccc([N+](=O)[O-])cc2)s1 | 0 | 0 | 0 | 0 | 0 | 0 | - | - | - | -
CN(C)C(CNC(=O)c1sc2ccccc2c1Cl)c1ccco1 (stereo not drawn) | - | 0 | 0 | - | 0 | - | - | - | - | -
O=C(Cc1ccccc1F)Nc1nc(-c2ccc(F)cc2)cs1 | 0 | 73.9 | 0 | 0 | 0 | 0 | 30.0 | 59.4 | 0 | 0
CC(OC(=O)c1snc(C(=O)NC2CCCCC2)c1N)C(=O)NC(C)(C)C (stereo not drawn) | 0 | 0 | 0 | 0 | 0 | 0 | - | - | - | -
Cc1cc2nc(-c3ccc(SCC(=O)Nc4ccc(S(=O)(=O)N5CCCC5)cc4)nc3)[nH]c2cc1C | 0 | 0 | 0 | 0 | 0 | 0 | - | - | - | -
CCc1cc2c(COC(=O)c3cccc(NS(C)(=O)=O)c3)cc(=O)oc2cc1O | 0 | 64.7 | 0 | 0 | 0 | 0 | 33.0 | 0 | 0 | 0
CC1=NN(C(N)=S)C(=O)C1N=Nc1ccccc1O (stereo not drawn) | 0 | 0 | 0 | 0 | 0 | 0 | - | - | - | -
COC(=O)N[C@@H]1C[C@H]2[C@@H]3CC[C@H]4C[C@@H](OC)CC[C@]4(C)[C@H]3CC[C@]12C | 0 | 55.4 | 0 | 0 | 0 | 0 | 0 | 0 | 0 | 0
COc1ccc(S(=O)(=O)Nc2ccccc2C(=O)Nc2nc(-c3ccc(F)cc3)cs2)cc1OC | 0 | 90.5 | 0 | 66.8 | 0 | 0 | 51.8 | 61.2 | 0 | 0
Nc1nc2cc3c(cc2cc1C(=O)NCCc1c[nH]c2ccccc12)OCO3 | - | 52.2 | 0 | - | 0 | - | 44.8 | 0 | 12.8 | 0
COc1cccc(C(NC(C)=O)c2nc(-c3ccc4c(c3)OCO4)cs2)c1 (stereo not drawn) | - | 0 | 0 | - | 0 | - | - | - | - | -
COc1ccc(C(=O)Nc2nc(CC(=O)NCc3c(F)cccc3F)cs2)cc1 | - | 70.9 | 0 | - | 0 | - | 24.9 | 49.7 | 13.5 | 0
CCCc1cc2c(OC)ccc(O)c2c(=O)n1C | - | 0 | 0 | - | 0 | - | - | - | - | -
O=C(Nc1ccccc1)c1cc(C2CCCN(C(=O)CCc3ccccc3)C2)on1 (stereo not drawn) | - | 0 | 0 | - | 0 | - | - | - | - | -
COc1ccc(-n2nc(C(=O)NCC(=O)NCC3COc4ccccc4O3)c3ccccc3c2=O)cc1OC (stereo not drawn) | 0 | 58 | 0 | 0 | 0 | 0 | 27 | 49 | 0 | 0
CCCCNc1c(-c2ccc(OC)c(Sc3ccc(OC)cc3)c2)nc2cnccn12 | 0 | 75 | 0 | 0 | 0 | 0 | 23 | 57 | 0 | 0
CSc1nnc2c3cc(F)ccc3n(C)c2n1 | 0 | 0 | 0 | 0 | 0 | 0 | - | - | - | -
SMILES | OX1R antag-1 | TAAR1 antag | GalR3 antag | OX1R antag-2 | TAAR1 agonist | CHO parental Ca | TAAR1 nonsel count | TAAR1 antag conf | Ga16 ag counter | TAAR1 ag count
Cc1ccc(C)c(-c2csc(NC(=O)c3c(C)noc3C)n2)c1 | 0 | 0 | 0 | 0 | 0 | 0 | - | - | - | -
CCC(c1nnc(SCC(=O)Nc2c(F)cccc2F)n1Cc1ccccc1)N(C)C (stereo not drawn) | 0 | 0 | 0 | 0 | 0 | 0 | - | - | - | -
COc1cc(CNCc2ccccn2)ccc1OCC(N)=O | 0 | 0 | 0 | 0 | 0 | 0 | - | - | - | -
COC(=O)C1=C(C)NC(C)=C(C(=O)OC)C1c1ccc2ccccc2n1 | 0 | 0 | 0 | 0 | 0 | 0 | - | - | - | -
Cc1cc(C)c(C#N)c(N2CCN(CCOc3ccc(Cl)cc3)CC2)n1 | 0 | 56.8 | 0 | 0 | 0 | 0 | 34.4 | 0 | 0 | 0
O=[N+]([O-])c1ccc(-n2cc(-c3ccccc3)nn2)cc1 | 0 | 0 | 0 | 0 | 0 | 0 | - | - | - | -
CCOc1ccc(/C=C/C(O)=C2/C(=O)NC3(C)CC2c2ccccc2O3)cc1OC (stereo not drawn) | 0 | 60 | 0 | 0 | 0 | 0 | 27 | 49 | 0 | 0
Cc1noc(NS(=O)(=O)c2ccc(NC(=O)c3cccc(S(=O)(=O)Nc4ccccc4F)c3)cc2)c1C | 0 | 100 | 0 | 0 | 0 | 0 | 0 | 0 | 0 | 0
C=CC[C@H](CC(=O)N[C@H](CO)Cc1ccccc1)C(=O)N[C@@H](COC(=O)[C@@H](CC=C)CC(=O)OC(C)(C)C)Cc1c[nH]c2ccccc12 | 0 | 62.7 | 0 | 0 | 0 | 0 | 29.9 | 0 | 0 | 0

Screening data (PubChem BioAssay)
